Test results from ChEMBL document CHEMBL4257575, “Discovery of Novel Flavonoid Dimers To Reverse Multidrug Resistance Protein 1 (MRP1, ABCC1) Mediated Drug Resistance in Cancers Using a High Throughput Platform with "Click Chemistry"” (J Med Chem, 2018).

Legend:
[1] = biological target: T1, Multidrug resistance-associated protein 1 (Homo sapiens, UniProt P33527); experiment: Inhibition of MRP1 in human 2008/MRP1 cells assessed as potentiation of doxorubicin-induced cytotoxicity by measuring cell survival at 2 uM after 5 days by MTS assay relative to control; format: cell-based; settings: 120 h
Procedure, shortened: (§1)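 2008/MRP1 cells (retroviral human MRP1 transfectant; RPMI 1640, 10% FBS) at 4,000 per well, with 100 nM doxorubicin plus crude, unpurified click products in DMSO: 2 µM in the primary screen, 1 µM in the secondary. Incubated 5 days at 37 °C. MTS/PMS added for 2 h at 37 °C, absorbance read at 490 nm. % survival is relative to wells without DOX or product. Run in triplicate, at least three experiments.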

[2] = biological target: T1, Multidrug resistance-associated protein 1; experiment: Inhibition of MRP1 in human 2008/MRP1 cells assessed as potentiation of doxorubicin-induced cytotoxicity by measuring cell survival at 1 uM after 5 days by MTS assay relative to control; format: cell-based; settings: 120 h; procedure, shortened: as §1
[3] = Cytotoxicity against human 2008/MRP1 cells assessed as cell survival at 2 uM after 5 days by MTS assay relative to control; format: cell-based; settings: read-out: Survival
L929 = experiment: Cytotoxicity against mouse L929 cells assessed as reduction in cell survival after 5 days by MTS assay; format: cell-based; settings: L929, 120 h
Homo sapiens = species: Homo sapiens; experiment: Inhibition of P-gp in human LCC6MDR cells assessed as potentiation of paclitaxel-induced cytotoxicity by measuring fold reduction in paclitaxel IC50 at 1 uM after 5 days by MTS assay relative to paclitaxel alone; format: cell-based
MRP1 = experiment: in vitro; settings: mouse, L929 cells (IC50) versus 2008/MRP1 cells (EC50)

T1 sequence (P33527 whole entry): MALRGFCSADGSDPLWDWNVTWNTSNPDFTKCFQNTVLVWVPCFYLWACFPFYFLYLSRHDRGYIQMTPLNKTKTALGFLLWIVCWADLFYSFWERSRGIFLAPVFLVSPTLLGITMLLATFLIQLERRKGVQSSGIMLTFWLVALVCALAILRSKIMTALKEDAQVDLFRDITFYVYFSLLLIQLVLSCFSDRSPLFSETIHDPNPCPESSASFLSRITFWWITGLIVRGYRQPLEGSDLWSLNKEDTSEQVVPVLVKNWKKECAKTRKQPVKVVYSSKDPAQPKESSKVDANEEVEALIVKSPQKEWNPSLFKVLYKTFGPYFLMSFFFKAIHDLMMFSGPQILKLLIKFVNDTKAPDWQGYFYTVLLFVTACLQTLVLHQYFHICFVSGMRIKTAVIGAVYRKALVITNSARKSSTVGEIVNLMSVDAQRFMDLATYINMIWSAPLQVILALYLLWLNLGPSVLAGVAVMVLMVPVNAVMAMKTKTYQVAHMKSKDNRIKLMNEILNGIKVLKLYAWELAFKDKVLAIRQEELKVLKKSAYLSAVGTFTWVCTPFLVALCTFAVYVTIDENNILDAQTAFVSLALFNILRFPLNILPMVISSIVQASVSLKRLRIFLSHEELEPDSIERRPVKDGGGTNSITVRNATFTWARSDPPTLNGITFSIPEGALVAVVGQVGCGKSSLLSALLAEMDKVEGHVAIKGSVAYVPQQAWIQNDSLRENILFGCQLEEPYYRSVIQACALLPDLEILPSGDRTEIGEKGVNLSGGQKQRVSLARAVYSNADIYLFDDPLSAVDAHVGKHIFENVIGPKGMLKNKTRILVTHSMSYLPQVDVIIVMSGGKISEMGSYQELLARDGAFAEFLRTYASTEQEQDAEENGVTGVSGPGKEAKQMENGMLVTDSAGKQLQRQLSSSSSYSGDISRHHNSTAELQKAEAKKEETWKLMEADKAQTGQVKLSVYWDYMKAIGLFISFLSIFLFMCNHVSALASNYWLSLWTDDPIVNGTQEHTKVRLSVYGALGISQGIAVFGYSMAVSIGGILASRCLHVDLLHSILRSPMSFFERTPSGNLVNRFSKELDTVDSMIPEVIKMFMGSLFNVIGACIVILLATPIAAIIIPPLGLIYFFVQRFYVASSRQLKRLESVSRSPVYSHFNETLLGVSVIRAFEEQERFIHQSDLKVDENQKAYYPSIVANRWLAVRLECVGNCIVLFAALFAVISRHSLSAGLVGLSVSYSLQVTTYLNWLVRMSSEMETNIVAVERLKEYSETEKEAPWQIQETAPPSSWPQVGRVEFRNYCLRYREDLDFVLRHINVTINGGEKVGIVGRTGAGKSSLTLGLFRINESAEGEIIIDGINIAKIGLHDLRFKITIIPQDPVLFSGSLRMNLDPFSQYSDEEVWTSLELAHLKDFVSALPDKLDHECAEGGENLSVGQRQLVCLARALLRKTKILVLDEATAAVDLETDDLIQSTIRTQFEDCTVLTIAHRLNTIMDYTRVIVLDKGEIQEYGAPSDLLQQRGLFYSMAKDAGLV

| SMILES | Survival [1] | Survival [2] | viability at 120 h, 2 µM [3] | IC50 (L929) | Ratio IC50 (Homo sapiens) | selectivity ratio (MRP1) |
| --- | --- | --- | --- | --- | --- | --- |
| Cc1ccc2oc(-c3ccc(OCCCCc4cn(CCOCCOCCOc5ccc(-c6cc(=O)c7cc(F)ccc7o6)cc5)nn4)cc3)cc(=O)c2c1 | 34% | 41% | 100% | > 100 µM | 99.2 | > 461 |
| O=c1cc(-c2ccccc2)oc2cc(OCCCc3cn(CCOCCOc4ccc5c(=O)cc(-c6ccccc6)oc5c4)nn3)ccc12 | 45% | 49% | 98% | > 100 µM | 4 | > 336 |
| Cc1ccc2oc(-c3ccc(OCCCCc4cn(CCOCCOCCOc5ccc(-c6cc(=O)c7cc(C)ccc7o6)cc5)nn4)cc3)cc(=O)c2c1 | 38% | 50% | 100% | > 50 µM | 58.8 | > 365 |
| Cc1ccc2oc(-c3ccc(OCCOCCOCCn4cc(CCCOc5ccc(-c6cc(=O)c7ccc(F)cc7o6)cc5)nn4)cc3)cc(=O)c2c1 | 45% | 50% | 95% | > 100 µM | 36.9 | > 826 |
| O=c1cc(-c2ccc(OCCOCCn3cc(CCCOc4ccc(-c5cc(=O)c6ccc(F)cc6o5)cc4)nn3)cc2)oc2ccccc12 | 21% | 29% | 91% | > 100 µM | 63.5 | – |
| Cc1ccc2oc(-c3ccc(OCCCCc4cn(CCOCCOc5ccc(-c6cc(=O)c7cc(F)ccc7o6)cc5)nn4)cc3)cc(=O)c2c1 | 30% | 38% | 99% | > 100 µM | 99.2 | > 400 |
| O=c1cc(-c2ccc(OCCOCCn3cc(CCCOc4ccc5c(=O)cc(-c6ccccc6)oc5c4)nn3)cc2)oc2ccccc12 | 23% | 30% | 92% | > 100 µM | 19.1 | > 662 |
| O=c1cc(-c2ccccc2)oc2cc(OCCN(Cc3ccccc3)Cc3cn(CCOCCOc4ccc(-c5oc6ccccc6c(=O)c5OCc5ccccc5)cc4)nn3)ccc12 | 49% | 53% | 82% | – | – | – |
| O=c1cc(-c2ccc(OCCOCCn3cc(CN(CCOc4ccc5c(=O)cc(-c6ccccc6)oc5c4)Cc4ccccc4)nn3)cc2)oc2ccccc12 | 26% | 29% | 97% | > 100 µM | 38.7 | – |
| O=c1cc(-c2ccc(OCCCc3cn(CCOCCOc4cccc(-c5oc6ccccc6c(=O)c5OCc5ccccc5)c4)nn3)cc2)oc2cc(F)ccc12 | 45% | 55% | 99% | – | – | – |
| O=c1cc(-c2ccccc2)oc2cc(OCCOCCn3cc(CN(CCOc4ccc5c(=O)cc(-c6ccccc6)oc5c4)Cc4ccccc4)nn3)ccc12 | 46% | 54% | 80% | – | – | – |
| O=c1cc(-c2ccc(OCCOCCn3cc(COCCOc4ccc5c(=O)cc(-c6ccccc6)oc5c4)nn3)cc2)oc2ccccc12 | 31% | 46% | 97% | > 50 µM | 3.3 | > 190 |
| O=c1cc(-c2ccc(OCCCc3cn(CCOCCOCCOc4ccc(-c5cc(=O)c6cc(F)ccc6o5)cc4)nn3)cc2)oc2cc(F)ccc12 | 42% | 48% | 95% | > 100 µM | 22.7 | > 971 |
| O=c1cc(-c2ccccc2)oc2cc(OCCOCc3cn(CCOCCOCCOc4ccc(-c5oc6ccccc6c(=O)c5OCc5ccccc5)cc4)nn3)ccc12 | 45% | 48% | 95% | > 100 µM | 46.7 | > 518 |
| O=c1cc(-c2ccc(OCCCc3cn(CCOCCOc4ccc(-c5cc(=O)c6ccccc6o5)cc4)nn3)cc2)oc2ccccc12 | 29% | 51% | 81% | 60 µM | 31.7 | 531 |
| O=c1cc(-c2ccccc2)oc2cc(OCCN(Cc3ccccc3)Cc3cn(CCOCCOc4ccc(-c5cc(=O)c6cc(F)ccc6o5)cc4)nn3)ccc12 | 36% | 46% | 87% | > 100 µM | 26.5 | > 645 |
| CN(C)C(=O)CCSC(SCCC(=O)O)c1cccc(/C=C/c2ccc3ccc(Cl)cc3n2)c1 (stereo unspecified) [MK-571] | – | – | – | > 100 µM | – | – |

| SMILES | Survival [1] | Survival [2] | viability at 120 h, 2 µM [3] | IC50 (L929) | Ratio IC50 (Homo sapiens) | selectivity ratio (MRP1) |
| --- | --- | --- | --- | --- | --- | --- |
| O=c1cc(-c2ccc(OCCOCCn3cc(CCCCOc4ccc5c(=O)cc(-c6ccccc6)oc5c4)nn3)cc2)oc2ccccc12 | 30% | 42% | 95% | > 100 µM | 19.8 | > 1150 |
| O=c1cc(-c2ccc(OCCOCCn3cc(CN(Cc4ccccc4)Cc4cn(CCOCCOc5ccc(-c6cc(=O)c7ccccc7o6)cc5)nn4)nn3)cc2)oc2ccccc12 | 49% | 79% | 92% | – | – | – |
| O=c1cc(-c2ccc(OCCOCCOCCn3cc(CCCOc4ccc(-c5cc(=O)c6ccc(F)cc6o5)cc4)nn3)cc2)oc2ccccc12 | 44% | 51% | 93% | > 100 µM | 4 | > 481 |
| O=c1cc(-c2ccccc2)oc2cc(OCCCc3cn(CCOCCOCCOc4ccc(-c5cc(=O)c6cc(F)ccc6o5)cc4)nn3)ccc12 | 48% | 49% | 88% | > 100 µM | 16 | > 1050 |
| Cc1ccc2oc(-c3ccc(OCCCCc4cn(CCOCCOCCOc5ccc6c(=O)cc(-c7ccccc7)oc6c5)nn4)cc3)cc(=O)c2c1 | 33% | 65% | 89% | – | – | – |
| COc1cccc(COc2c(-c3ccc(OCCOCCn4cc(COCCOc5ccc6c(=O)cc(-c7ccccc7)oc6c5)nn4)cc3)oc3ccccc3c2=O)c1 | 47% | 71% | 88% | – | – | – |
| Cc1ccc2oc(-c3ccc(OCCCCc4cn(CCOCCOc5ccc(-c6cc(=O)c7ccccc7o6)cc5)nn4)cc3)cc(=O)c2c1 | 20% | 25% | 85% | > 57 µM | 69 | > 553 |
| O=c1cc(-c2ccccc2)oc2cc(OCCN(Cc3ccccc3)Cc3cn(CCOCCOCCOc4ccc(-c5cc(=O)c6cc(F)ccc6o5)cc4)nn3)ccc12 | 44% | 50% | 72% | > 100 µM | 16.9 | > 641 |
| O=c1cc(-c2ccccc2)oc2cc(OCCCCc3cn(CCOCCOCCOc4ccc(-c5cc(=O)c6cc(F)ccc6o5)cc4)nn3)ccc12 | 47% | 59% | 92% | – | – | – |
| O=C(/C=C/c1ccc(OCCCCc2cn(CCOCCOc3ccc(-c4cc(=O)c5ccccc5o4)cc3)nn2)cc1)c1ccc(F)cc1O | 42% | 66% | 90% | – | – | – |
| COCOc1cc(OCc2ccccc2)c2c(=O)cc(-c3ccc(OCCCc4cn(CCOCCOc5ccc(-c6cc(=O)c7ccccc7o6)cc5)nn4)cc3)oc2c1 | 39% | 64% | 95% | – | – | – |
| O=c1cc(-c2ccc(OCCCc3cn(CCOCCOCCOc4ccc(-c5oc6ccccc6c(=O)c5OCc5ccccc5)cc4)nn3)cc2)oc2ccccc12 | 45% | 62% | 39% | – | – | – |
| O=C(/C=C/c1ccc(OCCCCc2cn(CCOCCOc3ccc(-c4cc(=O)c5ccccc5o4)cc3)nn2)cc1)c1ccccc1O | 39% | 56% | 83% | – | – | – |
| O=c1cc(-c2ccc(OCCCc3cn(CCOCCOCCOc4ccc5c(=O)cc(-c6ccccc6)oc5c4)nn3)cc2)oc2ccccc12 | 42% | 54% | 49% | – | – | – |
| O=c1cc(-c2ccc(OCCOCCOCCn3cc(CN(CCOc4ccc5c(=O)cc(-c6ccccc6)oc5c4)Cc4ccccc4)nn3)cc2)oc2ccccc12 | 45% | 48 to 63% | 74% | > 100 µM | 31.7 | – |
| O=c1cc(-c2ccc(OCCCc3cn(CCOCCOCCOc4ccc(-c5oc6ccccc6c(=O)c5OCc5ccccc5)cc4)nn3)cc2)oc2cc(F)ccc12 | 37% | 53% | 97% | – | – | – |
| Cc1ccc2oc(-c3ccc(OCCCCc4cn(CCOCCOc5ccc6c(=O)cc(-c7ccccc7)oc6c5)nn4)cc3)cc(=O)c2c1 | 34% | 46% | 93% | > 100 µM | 54.7 | – |
